Source: ChEMBL document CHEMBL1125185, “Nonpeptide angiotensin II receptor antagonists: the discovery of a series of N-(biphenylylmethyl)imidazoles as potent, orally active antihypertensives” (J Med Chem, 1991)
Active and inactive are the calls of the source. No cut-off for these calls is given here.

Experiments:
[1] = tested on: Rattus norvegicus; assay: Blood pressure lowering activity in renal hypertensive rats after intravenous administration; type: functional
Summary of the method: (§1)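 Male Sprague-Dawley CD rats had the left renal artery ligated under hexobarbital (100 mg/kg ip). Six days later the jugular vein and carotid artery were cannulated under hexobarbital (90 mg/kg ip). Compound was given intravenously to the conscious hypertensive rats while mean arterial pressure was recorded.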

[2] = biological target: T1, Angiotensin II receptor (Rattus norvegicus, UniProt P29089+P25095+P35351); assay: Inhibition of radioligand [3H]angiotensin II binding to angiotensin II receptor of rat adrenal cortical membrane
T1 sequence (P29089 whole entry): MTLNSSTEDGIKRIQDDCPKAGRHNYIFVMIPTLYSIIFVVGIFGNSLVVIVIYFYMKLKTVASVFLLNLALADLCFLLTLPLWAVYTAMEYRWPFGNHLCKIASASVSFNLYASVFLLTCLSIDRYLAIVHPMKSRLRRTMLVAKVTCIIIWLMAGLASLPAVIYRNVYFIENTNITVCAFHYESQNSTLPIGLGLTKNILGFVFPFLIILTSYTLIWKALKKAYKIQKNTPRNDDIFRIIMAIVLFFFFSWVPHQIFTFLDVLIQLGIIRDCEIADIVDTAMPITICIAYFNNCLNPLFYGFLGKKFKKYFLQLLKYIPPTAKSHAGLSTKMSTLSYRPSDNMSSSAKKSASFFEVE
T1 sequence (P25095 whole entry): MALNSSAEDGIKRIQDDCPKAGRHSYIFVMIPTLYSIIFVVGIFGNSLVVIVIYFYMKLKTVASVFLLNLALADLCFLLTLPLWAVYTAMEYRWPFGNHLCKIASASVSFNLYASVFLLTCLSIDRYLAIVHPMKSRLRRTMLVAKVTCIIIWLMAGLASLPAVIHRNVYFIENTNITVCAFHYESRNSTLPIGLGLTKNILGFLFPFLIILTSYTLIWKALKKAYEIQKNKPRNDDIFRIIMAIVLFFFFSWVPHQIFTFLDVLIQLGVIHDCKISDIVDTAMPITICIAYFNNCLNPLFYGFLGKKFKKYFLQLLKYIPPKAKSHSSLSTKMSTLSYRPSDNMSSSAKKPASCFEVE
T1 sequence (P35351 whole entry): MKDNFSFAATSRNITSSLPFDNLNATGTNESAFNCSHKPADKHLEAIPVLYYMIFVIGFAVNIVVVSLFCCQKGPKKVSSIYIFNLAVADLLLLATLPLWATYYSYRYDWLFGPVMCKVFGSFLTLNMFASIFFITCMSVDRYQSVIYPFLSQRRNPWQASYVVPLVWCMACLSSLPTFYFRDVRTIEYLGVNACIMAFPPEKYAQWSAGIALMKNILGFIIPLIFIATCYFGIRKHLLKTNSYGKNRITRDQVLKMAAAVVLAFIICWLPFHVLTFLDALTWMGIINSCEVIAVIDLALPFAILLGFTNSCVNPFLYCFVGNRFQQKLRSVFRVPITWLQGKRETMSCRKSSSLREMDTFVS
Summary of the method: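 Rat adrenal cortical microsomes came from male Sprague-Dawley CD rats (300-400 g) and were prepared at 4 °C in sucrose/EDTA/Tris pH 7.4. Samples were filtered and counted, in duplicate. Specific binding was defined with 1 µM unlabeled AII. IC50 was taken from the linear portion of the displacement curve.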

[3] = tested on: Rattus norvegicus; assay: Blood pressure lowering activity in renal hypertensive rats after peroral administration; Inactive indicates fail to cause significant drop in blood pressure even at 100 mg/kg (in vivo); type: functional, organism-based; parameters: dose 100 mg/kg
Summary of the method: (§2)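 Conscious male Sprague-Dawley CD rats, six days after left renal artery ligation and with jugular and carotid cannulae, were dosed by oral gavage at 1-100 mg/kg (4-6 rats/dose). Mean arterial pressure was monitored for 3 h.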

[4] = tested on: Rattus norvegicus; assay: Blood pressure lowering activity in renal hypertensive rats after peroral administration; type: functional; summary of the method: as §2
[5] = tested on: Rattus norvegicus; assay: Effective dose that lowers the blood pressure 30 mmHg after intravenous administration; type: functional
Summary of the method: (§3)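 Renal artery-ligated conscious rats (4-6 per dose) received compound iv or po. ED30 is the dose lowering blood pressure by 30 mmHg. It was calculated by linear regression of mean maximal decreases, using at least three doses from the linear part of the dose-response curve.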

[6] = Ionization constant for the compound; type: physicochemical, Rattus norvegicus
[7] = tested on: Rattus norvegicus; assay: Effective dose that lowers the blood pressure 30 mmHg after peroral administration; type: functional; details: po; summary of the method: as §3
[8] = tested on: Rattus norvegicus; assay: Blood pressure lowering activity in renal hypertensive rats after intravenous administration; no drop in blood pressure or a statistically insignificant drop in blood pressure was observed (in vivo); type: functional; summary of the method: as §1
[9] = tested on: Rattus norvegicus; assay: Blood pressure lowering activity in renal hypertensive rats after peroral administration; no drop in blood pressure or a statistically insignificant drop in blood pressure was observed (in vivo); type: functional; summary of the method: as §2
[10] = tested on: Rattus norvegicus; assay: These values indicate drop in blood pressure activity in renal hypertensive rats after peroral administration; NA=not active indicates fail to cause drop in blood pressure even at 30 mg/Kg (in vivo); type: functional, organism-based
[11] = tested on: Rattus norvegicus; assay: Blood pressure lowering activity in renal hypertensive rats after peroral administration; Inactive indicates fail to cause significant drop in blood pressure even at 100 mg/kg; type: functional, organism-based; parameters: dose 100 mg/kg; summary of the method: as §2
[12] = tested on: Rattus norvegicus; assay: Blood pressure lowering activity in renal hypertensive rats after peroral administration; NA=not active indicates fail to cause drop in blood pressure even at 100 mg/Kg (in vivo); type: functional, organism-based; summary of the method: as §2
[13] = tested on: Rattus norvegicus; assay: Blood pressure lowering activity in renal hypertensive rats after intravenous administration; NA=not active indicates fail to cause drop in blood pressure even at 100 mg/Kg (in vivo); type: functional, organism-based; summary of the method: as §1

SMILES	IC50 [2] [nM]	pKa [6]	Activity [1] [mg/kg]	Activity [4] [mg/kg]	also measured
CCCCc1nc(Cl)c(C=O)n1Cc1ccc(-c2ccccc2-c2[nH]nnc2F)cc1	13000	–	>10	–	Activity [3]: inactive
CCCc1nc(C)c(CO)n1Cc1ccc(-c2ccccc2C(=O)O)cc1	1800	–	–	>30	ED30 [5]: 1.3 mg/kg
CCCCc1nc(Cl)c(CO)n1Cc1ccc(-c2cc(OC)ccc2-c2nn[nH]n2)cc1	–	–	–	>10	ED30 [5]: 6.03 mg/kg
CCCCc1nc(Cl)c(CO)n1Cc1ccc(-c2ccccc2-c2[nH]nnc2C(=O)OC)cc1	260	7	>1	>10	–
CCCCc1nc([N+](=O)[O-])c(CO)n1Cc1ccc(-c2ccccc2C(=O)O)cc1	260	–	10	–	Activity [3]: inactive
CCCCc1nc(C(F)(F)F)c(CO)n1Cc1ccc(-c2ccccc2-c2nn[nH]n2)cc1	–	–	–	–	ED30 [5]: 0.53 mg/kg; Activity [9]: >3 mg/kg
CCCCc1nc(Cl)c(CNC(=O)NC(C)c2cccc3ccccc23)n1Cc1ccc(-c2ccccc2C(=O)O)cc1 (configuration not stated)	700	–	>10	–	Activity [3]: inactive
CCCCc1nc(Cl)c(CNC(=O)c2cc3c(OCC(O)CNC(C)C)cccc3[nH]2)n1Cc1ccc(-c2ccccc2C(=O)O)cc1 (configuration not stated)	380	–	–	–	ED30 [5]: 1 mg/kg
CCCCc1nc(Cl)c(CO)n1Cc1ccc(-c2ccccc2C(=O)NOCc2ccccc2)cc1	4900	10.8	10	–	Activity [3]: inactive
CC/C=C/c1nc(Cl)c(CO)n1Cc1ccc(-c2ccccc2C(=O)O)cc1	–	–	–	–	ED30 [7]: 3.6 mg/kg; ED30 [5]: 1 mg/kg
CCCCc1nc(Cl)c(C=O)n1Cc1ccc(-c2ccc(-c3nn[nH]n3)cc2)cc1	> 10000	–	–	>30	Activity [8]: >3 mg/kg
CCCCc1nc(Cl)c(C=O)n1Cc1ccc(-c2ccccc2C(=O)O)cc1	–	–	10	–	ED30 [7]: 1.7 mg/kg
CCc1nc(Cl)c(CO)n1Cc1ccc(-c2ccccc2C(=O)O)cc1	1700	–	10	100	–
CCCCc1nc(Cl)c(CNC(=O)OC23C[C@H]4C[C@@H](C2)C[C@@H](C3)C4)n1Cc1ccc(-c2ccccc2C(=O)O)cc1	600	–	3	30	–
CCCCc1nc(Cl)c(CO)n1Cc1ccc(-c2cc(C#N)ccc2-c2nn[nH]n2)cc1	510	–	–	>30	Activity [8]: >3 mg/kg
CCCCc1nc(Cl)c(CO)n1Cc1ccc(-c2ccc(OC)cc2-c2nn[nH]n2)cc1	580	–	–	>10	ED30 [5]: 1.75 mg/kg
CCCCc1nc(Cl)c(CNC(=O)Nc2cccc3ccccc23)n1Cc1ccc(-c2ccccc2C(=O)O)cc1	3000	–	10	–	Activity [3]: inactive
CCCCc1ncc(CO)n1Cc1ccc(-c2ccccc2C(=O)O)cc1	270	–	10	–	Activity [3]: inactive
CCCCc1nc(Cl)c(CO)n1Cc1ccc(-c2ccccc2-c2[nH]nnc2C#N)cc1	280	–	>1	>10	–
CCCCc1ncc(CO)n1Cc1ccc(-c2ccccc2-c2nn[nH]n2)cc1	–	–	–	–	Activity [12]: inactive; Activity [13]: inactive
CCCCc1nc(Cl)c(CNC(=O)OC)n1Cc1ccc(-c2ccccc2-c2nn[nH]n2)cc1	60	–	1	>10	–
CCCCc1nc(Cl)c(CO)n1Cc1ccc(-c2ccccc2-c2nnn[nH]2)cc1 [LOSARTAN]	–	6	–	–	ED30 [7]: 0.59 mg/kg; ED30 [5]: 0.8 mg/kg
CCCCCCc1nc(Cl)c(CO)n1Cc1ccc(-c2ccccc2C(=O)O)cc1	–	–	10	–	Activity [3]: inactive
CCCCc1nc(Cl)c(CO)n1Cc1ccc(-c2ccc(C(=O)O)cc2)cc1	–	–	>10	–	Activity [3]: inactive

The next lines start with results.

IC50 [2] [nM]	pKa [6]	SMILES	Activity [1] [mg/kg]	Activity [4] [mg/kg]	also measured
–	5	CCCCc1nc(Cl)c(CO)n1Cc1ccc(-c2ccccc2C(=O)O)cc1	3	–	ED30 [7]: 11 mg/kg
240	–	CCCCc1nc(Cl)c(CNC(=O)NC)n1Cc1ccc(-c2ccccc2C(=O)O)cc1	10	–	Activity [3]: inactive
200	–	CCCCc1nc(Cl)c(COC)n1Cc1ccc(-c2ccccc2C(=O)NNS(=O)(=O)C(F)(F)F)cc1	–	>30	Activity [8]: >3 mg/kg
4100	10.5	CCCCc1nc(Cl)c(CO)n1Cc1ccc(-c2ccccc2C(=O)NO)cc1	–	>30	Activity [8]: >3 mg/kg
–	8.44	CCCCc1nc(Cl)c(CO)n1Cc1ccc(-c2ccccc2C(=O)NS(=O)(=O)c2ccccc2)cc1	–	–	Activity [8]: >3 mg/kg; Activity [10]: inactive
–	9.5	CCCCc1nc(Cl)c(CO)n1Cc1ccc(-c2ccccc2NC(=O)C(F)(F)F)cc1	10	–	Activity [3]: inactive
62	–	CCCCc1nc(C(F)(F)F)c(CO)n1Cc1ccc(-c2ccccc2C(=O)O)cc1	3	30	–
–	10.9	CCCCc1nc(Cl)c(CO)n1Cc1ccc(-c2ccccc2C(=O)NOC)cc1	10	–	Activity [11]: inactive
340	–	CCCCc1nc(Cl)c(C(=O)OC)n1Cc1ccc(-c2ccccc2C(=O)O)cc1	10	100	–
–	6	CCCCc1nc(Cl)c(COC)n1Cc1ccc(-c2ccccc2-c2nn[nH]n2)cc1	1	3	–
–	5	CCCCc1nc(Cl)c(COC)n1Cc1ccc(-c2ccccc2C(=O)O)cc1	10	100	–
150	–	CCCCc1nc(Cl)c(C(N)=O)n1Cc1ccc(-c2ccccc2C(=O)O)cc1	10	100	–
–	4.5	CCCCc1nc(Cl)c(COC)n1Cc1ccc(-c2ccccc2NS(=O)(=O)C(F)(F)F)cc1	10	100	–
–	4.5	CCCCc1nc(Cl)c(CO)n1Cc1ccc(-c2ccccc2NS(=O)(=O)C(F)(F)F)cc1	10	100	–
92	–	CCCCc1nc(Cl)c(C(=O)O)n1Cc1ccc(-c2ccccc2C(=O)O)cc1	–	>10	ED30 [5]: 0.47 mg/kg
